Measured values gathered from unrelated publications.
Lines come from different studies, so protocols differ.
LRRK2: Leucine-rich repeat serine/threonine-protein kinase 2 (LRRK2, Homo sapiens, UniProt Q5S007)
LRRK2 G2019S: Leucine-rich repeat serine/threonine-protein kinase 2 (LRRK2, Homo sapiens, UniProt Q5S007, G2019S)

SMILES	target	read-out	method	tested at	remaining binding [%]
O=C(Nc1cnc(Oc2ccc(F)cc2)nc1)N1CCc2ncccc2[C@@H]1c1ccc(F)cc1	LRRK2	cell-free assay	competition with immobilised ligand	1 µM	83
CN(C)c1nccc(-c2cnn3ncccc23)n1	LRRK2	binding		1 µM	90
COc1ncc2cc3ccccc3nc2c1C#N	LRRK2	cell-free assay	competition with immobilised ligand	5 µM	100
O=C(O)[C@@H]1[C@@H](Cn2nnc3ccccc3c2=O)CC[C@H]1C(=O)c1ccc(OCCC2CCOCC2)cc1	LRRK2	cell-free assay	competition with immobilised ligand	1 µM	100
O=C(NCC1CCOCC1)c1n[nH]cc1NC(=O)c1c(F)cccc1F	LRRK2	binding	competition with immobilised ligand	1 µM	76
Cc1c(C(=O)O)cc(-c2ccc(C3CCNCC3)cc2)c2ccc(-c3ccc(C(F)(F)F)cc3)cc12	LRRK2 G2019S	binding	competition with immobilised ligand	1 µM	100
CN1CCN(c2ccc(Nc3nccc(-c4cccc([N+](=O)[O-])c4)n3)cc2C(F)(F)F)CC1	LRRK2 G2019S	binding		10 µM	49
CCN1CCN(Cc2ccc(C(=O)Nc3ccc(C)c(Oc4ccc5c(c4)CC(=O)N5)c3)cc2C(F)(F)F)CC1	LRRK2 G2019S	binding	competition with immobilised ligand	1 µM	100
O=C(NCCCN1CCOCC1)c1ccc(Nc2ncc(Cl)c(-c3ccc(Cl)s3)n2)cc1	LRRK2 G2019S	binding	competition with immobilised ligand	1 µM	10
N#Cc1ccc(Nc2ccc3[nH]c(=O)[nH]c3c2)c(Cl)c1	LRRK2 G2019S	cell-free assay	competition with immobilised ligand	1 µM	93
COc1ccnn2ncc(-c3ccnc(N(C)C)n3)c12	LRRK2 G2019S	binding		1 µM	100
COc1cnc(Nc2cccc(S(N)(=O)=O)c2)nc1N1CCN(c2ccccc2)C(=O)C1	LRRK2 G2019S	binding	competition with immobilised ligand	1 µM	100
CN(c1nccc(-c2cnn3ncccc23)n1)C1CC1	LRRK2	binding		1 µM	100
Cc1nc(C2CCN(C(=O)c3ccc(OC(F)(F)F)cc3N)CC2)c2ncc(N3CCN(C)CC3)cc2n1	LRRK2 G2019S	cell-free assay	competition with immobilised ligand	1 µM	100
c1cnn2ncc(-c3ccnc(N4CCC45COC5)n3)c2c1	LRRK2	binding		1 µM	35
CCS(=O)(=O)c1cc2cc(C[C@](O)(CC(C)(C)c3ccc(F)cc3C(N)=O)C(F)(F)F)[nH]c2cn1	LRRK2	cell-free assay	competition with immobilised ligand	1 µM	100
F[C@@H]1CCN(c2nccc(-c3cnn4ncccc34)n2)C1	LRRK2	binding		1 µM	100
CNCc1ccccc1-c1csc([C@@H](C)Nc2nc(C)nc3cc(OC)c(OC)cc23)c1	LRRK2 G2019S	cell-free assay	competition with immobilised ligand	1 µM	72
Cc1cnc(Nc2ccc(C(=O)N3CCC(N4CCCC4)CC3)cc2)nc1-c1cc2ccccc2s1	LRRK2 G2019S	binding	competition with immobilised ligand	1 µM	2.8
N[C@H]1CCN(c2nccc(-c3cnn4ncccc34)n2)C1	LRRK2 G2019S	binding		1 µM	89
O=C(c1ccc(Nc2ncc(Cl)c(-c3cc4ccccc4s3)n2)cc1)N1CCC(N2CCCC2)CC1	LRRK2 G2019S	binding	competition with immobilised ligand	1 µM	5.9
CN(C)c1ncc(F)c(-c2cnn3ncccc23)n1	LRRK2	binding		1 µM	50
